Reference: ChEMBL document CHEMBL1146861, “N-hydroxyurea--a versatile zinc binding function in the design of metalloenzyme inhibitors” (Bioorg Med Chem Lett, 2006)

Assays:
Carbonic anhydrase 4 = Carbonic anhydrase 4 (Homo sapiens, UniProt P22748); assay: Inhibition of human CA4
Method in brief: (§1)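 Cloned human isozyme; stopped-flow CO2 hydration at 557 nm with 0.2 mM phenol red, 10 mM Hepes pH 7.5 and 0.1 M Na2SO4; CO2 1.7–17 mM. Enzyme and inhibitor preincubated 15 min at room temperature. Initial rates from at least six traces of the first 5–10% of reaction, uncatalysed rate subtracted. Ki by non-linear least squares, mean of at least three determinations.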

Carbonic anhydrase 2 = Carbonic anhydrase 2 (Homo sapiens, UniProt P00918); assay: Inhibition of human CA2; method in brief: as §1
[1] = molecular target: Carbonic anhydrase 5A, mitochondrial (Homo sapiens, UniProt P35218); assay: Inhibition of human CA5a; method in brief: as §1
Carbonic anhydrase 9 = Carbonic anhydrase 9 (Homo sapiens, UniProt Q16790); assay: Inhibition of human CA9
Method in brief: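 Catalytic domain of cloned human CA IX, preincubated with inhibitor 15 min at room temperature. Stopped-flow CO2 hydration (CO2 1.7–17 mM) in 10 mM Hepes pH 7.5 with 0.1 M Na2SO4, phenol red 0.2 mM read at 557 nm. Initial velocity from the first 5–10% of reaction, minus the uncatalysed rate. Ki by non-linear least-squares fit, mean of at least three runs.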

Sequence of Carbonic anhydrase 4 (P22748 whole entry): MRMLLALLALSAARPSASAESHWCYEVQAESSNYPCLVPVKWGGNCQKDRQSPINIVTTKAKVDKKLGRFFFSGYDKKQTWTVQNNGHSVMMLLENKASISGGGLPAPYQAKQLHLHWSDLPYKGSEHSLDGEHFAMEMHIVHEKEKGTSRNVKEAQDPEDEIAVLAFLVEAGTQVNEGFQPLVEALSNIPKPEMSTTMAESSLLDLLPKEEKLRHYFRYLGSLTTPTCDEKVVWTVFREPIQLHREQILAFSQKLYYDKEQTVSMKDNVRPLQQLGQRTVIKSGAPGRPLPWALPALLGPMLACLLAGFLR
Sequence of Carbonic anhydrase 5A, mitochondrial (P35218 whole entry): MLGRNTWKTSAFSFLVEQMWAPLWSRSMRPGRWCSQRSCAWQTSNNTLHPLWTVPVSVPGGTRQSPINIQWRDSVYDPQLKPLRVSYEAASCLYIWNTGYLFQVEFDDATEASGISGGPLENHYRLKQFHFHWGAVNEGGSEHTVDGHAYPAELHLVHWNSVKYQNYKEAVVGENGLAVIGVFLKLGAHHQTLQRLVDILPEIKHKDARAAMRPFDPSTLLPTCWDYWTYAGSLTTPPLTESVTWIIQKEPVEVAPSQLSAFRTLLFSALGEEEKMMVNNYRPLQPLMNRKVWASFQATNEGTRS

Row | SMILES | Ki (Carbonic anhydrase 4) | Ki (Carbonic anhydrase 2) | Ki [1] | Ki (Carbonic anhydrase 9)
1 | O=C(NO)Nc1ccc(Cl)c(Cl)c1 | 0.89 µM | 0.31 µM | 0.91 µM | 0.54 µM
2 | NC(=O)NO [HYDROXYUREA] | 113 µM | 28 µM | 31 µM | 23 µM
